Experiments:
[1] = system: QC85.5 hybridoma; assay: T cell hybridoma assay; format: cell-based, mouse; settings: IL-2 production; in words
In short: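 Increasing numbers of splenocytes from transgenic mice were cultured 24 h with QC85.5 hybridoma cells. QC85.5 was raised by immunizing CE/J mice with a position-72 altered Hb peptide, subcloned twice, and recognizes several position-72 variants. IL-2 in supernatant was measured by CTLL-2 proliferation and plotted as CTLL-2 cpm against splenocytes per well. Each point is the mean of triplicate wells.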

[2] = system: splenocytes from APLtg × 3.L2tg mice; assay: Primary T cell proliferation of naive splenocytes to Hb; format: cell-based, mouse; settings: in words
In short: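 Naive splenocytes from APLtg × 3.L2tg mice or 3.L2tg controls were plated at 5 × 10^5/well with increasing Hb(64–76) peptide concentrations for 48 h. They were then pulsed with 0.4 μCi [3H]TdR for 18 h, harvested and counted. Read-out was mean cpm of triplicate wells per peptide dose, and curves were averaged across several experiments.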

[3] = system: 3.L2 TCR; settings: cited from earlier work; for Half-life: longevity of the 3.L2 TCR–APL complex; for Half-life / Kd: BIAcore; for Kd: read-out: K D k off/k on, kinetic
[4] = system: mature 3.L2 T cells; settings: cited from earlier work; for Effect on mature T cells: ligand class in words
[5] = system: mature 3.L2 T cells; settings: B cell apoptosis assay; cited from earlier work
[6] = system: 3.L2tg thymocytes; assay: Three-color FACS of thymocytes from APLtg × 3.L2tg mice; format: in vivo, mouse; settings: for Interpretation: effect on thymic selection of 3.L2tg T cells: ligand expressed in thymus as mHEL epitope tag, in words
[7] = system: 3.L2.12 hybridoma; settings: cited from earlier work

GKKVITAFNEGLK [N72(wt), Hb(64–76)]
Stimulation of QC85.5 hybridoma by peptide [1]: produce IL-2
Response of naive 3.L2tg splenocytes to Hb(64–76) on the selecting background [2]: tolerant to Hb(64–76)
Half-life [3]: 10.8 s
Kd [3]: 12 µM
Effect on mature T cells [4]: the strongest agonist
Relative activity [5]: 100
Interpretation: effect on thymic selection of 3.L2tg T cells [6]: complete negative selection

GKKVITAFQEGLK [Ligand Q72, Hb(64–76) N72Q]
Stimulation of QC85.5 hybridoma by peptide [1]: stimulated most strongly
Binding to the 3.L2 TCR in BIAcore experiments ([3]; in words): no binding can be detected
Effect on mature T cells [4]: no effect on mature 3.L2 T cells
Relative activity [5]: none
Increase in percentage of CD4-SP cells with high levels of the 3.L2 TCR over 3.L2tg control ([6]; P < 0.01): 12%
Interpretation: effect on thymic selection of 3.L2tg T cells [6]: enhance the positive selection

Hb(64–76) N72A [Ligand A72]
Stimulation of QC85.5 hybridoma by peptide [1]: produce IL-2
Half-life [3]: <2 s
Effect on mature T cells [4]: a weaker antagonist
Relative activity [5]: 0.0007
Interpretation: effect on thymic selection of 3.L2tg T cells [6]: modest negative selection

Hb(64–76) N72E [Ligand E72]
Effect on mature T cells [4]: no effect on mature T cells
Relative activity [5]: none
Interpretation: effect on thymic selection of 3.L2tg T cells [6]: no effect on 3.L2tg T cell development

Hb(64–76) N72I [Ligand I72]
Response of naive 3.L2tg splenocytes to Hb(64–76) on the selecting background [2]: tolerant to Hb(64–76)
Half-life [3]: 2.3 to 3.4 s
Kd [3]: 10 to 20 µM
Effect on mature T cells [4]: an antagonist
Relative activity [5]: 0.006
Interpretation: effect on thymic selection of 3.L2tg T cells [6]: complete negative selection

Hb(64–76) N72T [Ligand T72]
Stimulation of QC85.5 hybridoma by peptide [1]: produce IL-2
Response of naive 3.L2tg splenocytes to Hb(64–76) on the selecting background [2]: tolerant to Hb(64–76)
Reduction of 3.L2.12 stimulation by peptide [7]: 50 fold
Half-life [3]: 5.1 s
Kd [3]: 9.9 µM
Fold less active than N72(wt) [4]: 50 fold
Effect on mature T cells [4]: a weaker agonist
Relative activity [5]: 2
Interpretation: effect on thymic selection of 3.L2tg T cells [6]: identical effect

From PMC2193645 (The Journal of Experimental Medicine, 1999)
